From ChEMBL document CHEMBL1134669, “N-Succinyl-(beta-alanyl-L-leucyl-L-alanyl-L-leucyl)doxorubicin: an extracellularly tumor-activated prodrug devoid of intravenous acute toxicity” (2001)

Key:
[1] = system: Mus musculus; experiment: Effect of heparin pretreatment on the acute toxicity when 0 IU of heparin administered; Activity as % of animals; type: functional
How it was run: (§1)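 Male OF-1 mice; heparin (low molecular weight, 0, 4000 or 8000 IU in 0.9% NaCl, filter-sterilized) given ip or iv 1 h before iv bolus of prodrug in 0.9% NaCl (10 µL/g body weight) at 172.4 µmol/kg. Acute toxicity scored as % of animals; survival time recorded in days. At least 3 animals per experiment.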

[2] = system: Mus musculus; experiment: Minimum survival time after heparin pretreatment to mice at 0 IU of heparin administered
[3] = system: Mus musculus; experiment: Effect of heparin pretreatment on the acute toxicity when 4000 IU of heparin administered ip; Activity as % of animals; type: functional; how it was run: as §1
[4] = system: Mus musculus; experiment: Effect of heparin pretreatment on the acute toxicity when 4000 IU of heparin administered iv; Activity as % of animals; type: functional; how it was run: as §1
[5] = system: Mus musculus; experiment: Effect of heparin pretreatment on the acute toxicity when 8000 IU of heparin administered ip; type: functional; how it was run: as §1
[6] = system: Mus musculus; experiment: Maximum survival time after heparin pretreatment to mice at 4000 IU of heparin administered intraperitoneally; type: functional; how it was run: as §1
[7] = system: Mus musculus; experiment: Maximum survival time after heparin pretreatment to mice at 4000 IU of heparin administered intravenously; type: functional; how it was run: as §1
[8] = system: Mus musculus; experiment: Maximum survival time after heparin pretreatment to mice at 8000 IU of heparin administered intraperitoneally; type: functional; how it was run: as §1

Structure (SMILES) | Acute toxicity [1] | min survival time [2] | Acute toxicity [3] | Acute toxicity [4] | Acute toxicity [5] | MST [6] | MST [7] | MST [8]
COc1cccc2c1C(=O)c1c(O)c3c(c(O)c1C2=O)C[C@@](O)(C(=O)CO)C[C@@H]3O[C@H]1C[C@H](NC(=O)[C@H](CC(C)C)NC(=O)[C@H](C)NC(=O)[C@H](CC(C)C)NC(=O)CCNC(=O)CCC(=O)[O-])[C@H](O)[C@H](C)O1.[Na+] | 0% | 9 days | – | – | – | – | – | –
CC(O)C(=O)O.COc1cccc2c1C(=O)c1c(O)c3c(c(O)c1C2=O)C[C@@](O)(C(=O)CO)C[C@@H]3O[C@H]1C[C@H](NC(=O)[C@H](CC(C)C)NC(=O)[C@H](C)NC(=O)[C@H](CC(C)C)NC(=O)CCN)[C@H](O)[C@H](C)O1 | 100% | 0 days | 37% | 33% | 0% | 9 days | 11 days | 11 days
